Data reported in ChEMBL document CHEMBL2021876, “New pyridobenzoxazepine derivatives derived from 5-(4-methylpiperazin-1-yl)-8-chloro-pyrido[2,3-b][1,5]benzoxazepine (JL13): chemical synthesis and pharmacological evaluation” (J Med Chem, 2012).

How the values were obtained:
[1] = In vivo displacement of [3H]SCH-23390 from dopamine D1 receptor in Sprague-Dawley rat nucleus accumbens at 13.75 mg/kg, ip qd for 28 days by autoradiography relative to control; type: functional; settings: route intraperitoneal
Procedure, shortened: (§1)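 Forebrain sections from male Sprague-Dawley rats (N = 8/group) after 28 days of daily ip injections versus vehicle. Incubation 1 h RT in 50 mM Tris-HCl pH 7.4, 120 mM NaCl, 5 mM KCl, 2 mM CaCl2, 1 mM MgCl2 with 1 nM [3H]SCH-23390 and 100 nM ketanserin. Nonspecific: 1 μM cis-flupenthixol. Saturating conditions; fmol/mg tissue, % of control.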

Caudate-putamen [2] = assay: In vivo displacement of [3H]Nemonapride from dopamine D2 receptor in Sprague-Dawley rat lateral of caudate putamen at 13.75 mg/kg, ip qd for 28 days by autoradiography relative to control; type: functional; settings: route intraperitoneal
Procedure, shortened: (§2)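 Male Sprague-Dawley rats, N = 8/group, daily ip dosing for 28 days with vehicle controls; cryostat sections (10 μm) preincubated 1 h RT. Incubation 1 h RT in 50 mM Tris-HCl pH 7.4, 120 mM NaCl, 5 mM KCl, 2 mM CaCl2, 1 mM MgCl2 with 1 nM [3H]nemonapride, 0.5 μM DTG, 0.1 μM pindolol. Nonspecific: 10 μM S(−)-sulpiride. Values fmol/mg tissue, % of control.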

[3] = target: 5-hydroxytryptamine receptor 2A (Homo sapiens, UniProt P28223); assay: Displacement of [3H]ketanserin from human recombinant 5HT2A receptor expressed in CHO cells after 60 mins by liquid scintillation counting; type: cell-based
[4] = target: T1, 5-hydroxytryptamine receptor 1A (Homo sapiens, UniProt P08908); assay: Displacement of [3H]8-OH-DPAT from human recombinant 5HT1A receptor expressed in CHO cells after 60 mins by liquid scintillation counting; type: cell-based
T1 sequence (P08908 whole entry): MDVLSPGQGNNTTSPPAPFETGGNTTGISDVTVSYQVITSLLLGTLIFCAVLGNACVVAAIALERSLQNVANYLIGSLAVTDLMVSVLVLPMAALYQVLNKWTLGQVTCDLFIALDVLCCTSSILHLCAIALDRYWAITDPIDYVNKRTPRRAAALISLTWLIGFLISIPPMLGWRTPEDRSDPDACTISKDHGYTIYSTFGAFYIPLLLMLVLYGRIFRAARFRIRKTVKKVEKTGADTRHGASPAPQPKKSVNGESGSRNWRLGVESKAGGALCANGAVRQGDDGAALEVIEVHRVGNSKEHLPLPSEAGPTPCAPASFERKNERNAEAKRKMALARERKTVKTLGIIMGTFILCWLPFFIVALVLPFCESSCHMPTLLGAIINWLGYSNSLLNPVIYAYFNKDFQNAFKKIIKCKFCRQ

[5] = In vivo displacement of [3H]Nemonapride from dopamine D4 receptor in Sprague-Dawley rat medial-prefrontal cortex at 13.75 mg/kg, ip qd for 28 days by autoradiography relative to control; type: functional; settings: route intraperitoneal
Caudate-putamen [6] = assay: In vivo displacement of [3H]Ketanserin from 5HT2A receptor in Sprague-Dawley rat lateral part of caudate putamen at 13.75 mg/kg, ip qd for 28 days by autoradiography relative to control; type: functional; settings: route intraperitoneal
Procedure, shortened: (§3)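 Rats (male Sprague-Dawley, N = 8/group) given daily ip injections for 28 days versus vehicle. Brain sections preincubated 1 h RT in 50 mM Tris-HCl pH 7.7, then 1 h RT with 3.0 nM [3H]ketanserin plus 1 μM prazosin and 100 nM tetrabenazine. Nonspecific: 1 μM methysergide. Washes 2 × 30 min ice-cold. Readout fmol/mg tissue as % of control, mean ± SEM.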

[7] = In vivo displacement of [3H]Nemonapride from dopamine D4 receptor in Sprague-Dawley rat dorsolateral frontal cortex at 13.75 mg/kg, ip qd for 28 days by autoradiography relative to control; type: functional; settings: route intraperitoneal
Hippocampus [8] = assay: In vivo displacement of [3H]Nemonapride from dopamine D2 receptor in Sprague-Dawley rat hippocampus at 13.75 mg/kg, ip qd for 28 days by autoradiography relative to control; type: functional; settings: route intraperitoneal; procedure, shortened: as §2
[9] = target: T2, Alpha-2A adrenergic receptor (Homo sapiens, UniProt P08913); assay: Displacement of [3H]-MK-912 from human cloned adrenergic alpha2A receptor expressed in insect Sf9 membranes after 60 mins by liquid scintillation counting; type: cell membranes
T2 sequence (P08913 whole entry): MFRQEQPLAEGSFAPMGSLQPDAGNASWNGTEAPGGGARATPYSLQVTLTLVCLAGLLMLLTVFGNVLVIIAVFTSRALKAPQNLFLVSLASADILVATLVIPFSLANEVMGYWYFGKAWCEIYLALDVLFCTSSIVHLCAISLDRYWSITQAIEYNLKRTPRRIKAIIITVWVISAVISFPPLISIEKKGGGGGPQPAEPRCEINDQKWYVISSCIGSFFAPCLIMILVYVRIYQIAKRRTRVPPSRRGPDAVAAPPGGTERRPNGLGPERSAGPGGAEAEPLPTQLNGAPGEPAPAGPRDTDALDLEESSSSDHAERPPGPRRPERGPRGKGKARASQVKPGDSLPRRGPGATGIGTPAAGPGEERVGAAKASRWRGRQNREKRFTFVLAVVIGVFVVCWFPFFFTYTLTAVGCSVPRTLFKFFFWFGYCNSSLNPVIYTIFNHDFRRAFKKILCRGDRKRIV
Procedure, shortened: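 Membranes from Sf9 cells expressing cloned human α2A-adrenoceptor. Nonspecific binding defined with 10 μM WB4101. Filtered on GF/C and counted by scintillation.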

[10] = In vivo displacement of [3H]Ketanserin from 5HT2A receptor in Sprague-Dawley rat nucleus accumbens at 13.75 mg/kg, ip qd for 28 days by autoradiography relative to control; type: functional; settings: route intraperitoneal; procedure, shortened: as §3
Hippocampus [11] = assay: In vivo displacement of [3H]Ketanserin from 5HT2A receptor in Sprague-Dawley rat hippocampus CA3 region at 13.75 mg/kg, ip qd for 28 days by autoradiography relative to control; type: functional; settings: route intraperitoneal; procedure, shortened: as §3
[12] = target: D(2) dopamine receptor (Rattus norvegicus) (UniProt P61169); assay: In vivo displacement of [3H]Nemonapride from dopamine D2 receptor in Sprague-Dawley rat dorsolateral frontal cortex at 13.75 mg/kg, ip qd for 28 days by autoradiography relative to control; type: functional, organism-based; parameters: dose 13.75 mg/kg; procedure, shortened: as §2
[13] = target: D(2) dopamine receptor (Rattus norvegicus) (UniProt P61169); assay: In vivo displacement of [3H]Nemonapride from dopamine D2 receptor in Sprague-Dawley rat entorhinal cortex at 13.75 mg/kg, ip qd for 28 days by autoradiography relative to control; type: functional, organism-based; parameters: dose 13.75 mg/kg; procedure, shortened: as §2
[14] = In vivo displacement of [3H]SCH-23390 from dopamine D1 receptor in Sprague-Dawley rat medial-prefrontal cortex at 13.75 mg/kg, ip qd for 28 days by autoradiography relative to control; type: functional; settings: route intraperitoneal; procedure, shortened: as §1
[15] = In vivo displacement of [3H]Ketanserin from 5HT2A receptor in Sprague-Dawley rat dorsolateral frontal cortex at 13.75 mg/kg, ip qd for 28 days by autoradiography relative to control; type: functional; settings: route intraperitoneal; procedure, shortened: as §3

Sequence of D(2) dopamine receptor (Rattus norvegicus) (P61169 whole entry): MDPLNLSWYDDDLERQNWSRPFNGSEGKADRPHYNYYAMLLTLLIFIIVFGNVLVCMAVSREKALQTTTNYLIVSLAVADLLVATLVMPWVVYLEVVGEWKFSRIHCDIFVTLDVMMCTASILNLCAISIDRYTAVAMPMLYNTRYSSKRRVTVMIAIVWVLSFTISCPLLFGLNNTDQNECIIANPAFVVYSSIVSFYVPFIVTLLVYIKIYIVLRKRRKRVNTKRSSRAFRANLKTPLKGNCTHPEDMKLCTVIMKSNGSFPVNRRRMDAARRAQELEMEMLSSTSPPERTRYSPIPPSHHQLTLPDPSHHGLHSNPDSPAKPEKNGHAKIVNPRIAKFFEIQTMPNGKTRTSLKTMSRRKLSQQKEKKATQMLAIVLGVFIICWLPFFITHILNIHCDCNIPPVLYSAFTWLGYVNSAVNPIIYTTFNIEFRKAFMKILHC
Sequence of 5-hydroxytryptamine receptor 2A (P28223 whole entry): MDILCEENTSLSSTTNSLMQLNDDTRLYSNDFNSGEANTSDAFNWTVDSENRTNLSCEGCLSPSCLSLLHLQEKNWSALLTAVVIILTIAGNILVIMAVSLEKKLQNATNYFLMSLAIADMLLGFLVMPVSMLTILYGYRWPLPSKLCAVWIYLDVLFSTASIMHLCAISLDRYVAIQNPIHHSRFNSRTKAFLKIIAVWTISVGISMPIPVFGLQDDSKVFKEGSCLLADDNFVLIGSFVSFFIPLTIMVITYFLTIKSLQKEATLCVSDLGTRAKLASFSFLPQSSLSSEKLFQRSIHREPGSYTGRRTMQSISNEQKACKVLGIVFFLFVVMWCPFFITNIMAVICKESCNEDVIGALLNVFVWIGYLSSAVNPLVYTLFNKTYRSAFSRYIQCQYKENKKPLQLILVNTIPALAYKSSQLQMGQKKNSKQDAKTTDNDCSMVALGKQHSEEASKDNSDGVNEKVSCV

Compound: Clc1ccc2c(c1)N=C(N1CCNCC1)c1cccnc1O2
- inhibition in vivo at 13.75 mg/kg [1]: 128%
- inhibition in vivo at 13.75 mg/kg (Caudate-putamen [2]): 98%
- Ki [3]: 131 nM
- Ki [4]: 375 nM
- inhibition in vivo at 13.75 mg/kg [5]: 110%
- inhibition in vivo at 13.75 mg/kg (Caudate-putamen [6]): 107%
- inhibition in vivo at 13.75 mg/kg [7]: 108%
- inhibition in vivo at 13.75 mg/kg (Hippocampus [8]): 134%
- Ki [9]: 729 nM
- inhibition in vivo at 13.75 mg/kg [10]: 98%
- inhibition in vivo at 13.75 mg/kg (Hippocampus [11]): 92%
- inhibition [12]: 103%
- inhibition [13]: 96%
- inhibition in vivo at 13.75 mg/kg [14]: 97%
- inhibition in vivo at 13.75 mg/kg [15]: 53%
